PMC3744103 (Molecular cancer therapeutics, 2013)
Several values for one entry are separate records, joined by “and”; a condition that tells them apart may be missing. Equal values may be shown once.

Key:
RT4 cells = assay: Cell viability, ATPase activity assay; type: cell-based, human; settings: read-out: IC50, cell viability; RT4, ISO 5–60 μM, 48 h, n=3
UMUC3 cells [1] = assay: Anchorage-independent growth assay; type: cell-based, human; settings: UMUC3 in soft agar, concentration-dependent, as low as 5 μM, P<0.01
Summary of the method: (§1)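 UMUC3 cells (DMEM, 10% FBS; stable GFP or GFP-Cyclin D1 transfectants made by co-transfection with pSuper vector) were seeded at 1×10^4 per well in 0.33% soft agar in 10% FBS BME, with or without test compound, over a 0.5% agar bottom layer. Vehicle was 0.1% DMSO. Cultures were kept at 37°C, 5% CO2 for 21 days. Colonies over 32 cells were counted by microscope as colonies per 10,000 seeded cells (mean±SD, 3 experiments).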

Cl41 cells = assay: Cell viability, ATPase activity assay; type: cell-based, mouse; settings: normal Cl41 cells, ISO 5–60 μM, 48 h
UMUC3(GFP) cells = assay: Cell cycle analysis by flow cytometry in stable transfectant; type: cell-based, human; settings: ISO 24 h, control 62.74%
[2] = tested on: SP1 binding to Cyclin D1 promoter in UMUC3 cells; assay: ChIP assay; type: cell-based, human; settings: UMUC3, ISO 5 μM, 12 hours
Summary of the method: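 Chromatin immunoprecipitation (EZ-ChIP kit) on UMUC3 cells left untreated or given 5 μM test compound for 12 h. Precipitated DNA amplified by PCR with primers covering the SP1-binding region −92 to +27 of the human Cyclin D1 promoter.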

[3] = tested on: bovine aortic smooth muscle cells (BASMCs); settings: cited from earlier work
[4] = tested on: Cyclin D1 protein expression in RT4 cells; assay: Western blotting of Cyclin D1; type: cell-based, human; settings: low grade RT4 cell line, 24h
[5] = tested on: cyclin d1 mRNA in UMUC3 cells; assay: Semiquantitative RT-PCR; type: cell-based, human; settings: UMUC3, concentration- and time-dependent (24 h; 5 μM time course)
Summary of the method: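 UMUC3 cells treated with test compound at the indicated concentrations for 24 h, or at 5 μM for the indicated times. Total RNA isolated with TRIzol and reverse transcribed. Cyclin D1 mRNA measured by semiquantitative RT-PCR against GAPDH, with products run on 2% agarose and stained with ethidium bromide.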

UMUC3 cells [6] = assay: Cell cycle and apoptosis analysis by flow cytometry; type: cell-based, human; settings: UMUC3, 5 μM ISO; for cells in G0/G1 (growth arrest): control 47.58%
[7] = tested on: SP1-dependent transcriptional activity in UMUC3 cells; assay: SP1 luciferase reporter assay; type: cell-based, human; settings: UMUC3 stable reporter, ISO 5μM, P<0.01
Summary of the method: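 A reporter with three consensus SP1 sites was stably co-transfected with pRL-TK and pSuper into UMUC3 cells. Cells were seeded at 1×10^4 per well and, at 80–90% confluence, exposed to 5 μM test compound for various times. Lysis buffer was Tris-phosphate pH 7.8 with EDTA, Triton X-100 and glycerol. Dual-luciferase read-out gave relative SP1 activity (means±SE, three independent experiments).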

[8] = tested on: SP1 protein expression in UMUC3 cells; assay: Western blotting of cytoplasmic and nuclear extracts for transcription factors; type: cell-based, human; settings: UMUC3, 5 μM ISO, 12 h
Summary of the method: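 UMUC3 cells in 10-cm dishes were treated with 0.1% DMSO or 5 μM test compound for 12 h. Cytoplasmic and nuclear fractions were prepared with a nuclear/cytosol fractionation kit and stored at −80°C. Immunoblots used an AP-conjugated secondary with ECF detection and GAPDH as loading control. Nuclear SP1 was quantified by scanning relative to C-Jun (n=3).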

cardiac hypertrophy = settings: by anti-oxidative activity; cited from earlier work
[9] = tested on: human bladder cancer cells; settings: cited from earlier work
[10] = tested on: Cyclin D1 protein expression in RT112 cells; assay: Western blotting of Cyclin D1; type: cell-based, human
UMUC3 cells [11] = assay: Cell morphology observation; type: cell-based, human; settings: UMUC3, 20 μM ISO, 24 hours
[12] = tested on: UMUC3(GFP-Cyclin D1) cells; assay: Cell cycle analysis by flow cytometry in stable transfectant; type: cell-based, human; settings: ISO 24 h, control 51.01%
[13] = tested on: UMUC3 (GFP) and UMUC3 (GFP-Cyclin D1) cells; assay: Anchorage-independent growth in soft agar, stable transfectants; type: cell-based, human; settings: UMUC3 (GFP) vs UMUC3 (GFP-Cyclin D1) in soft agar
Summary of the method: as §1

UMUC3 cells [14] = assay: Cell viability, ATPase activity assay; type: cell-based, human
Summary of the method: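 Cells exposed for 48 h to varying concentrations of test compound, with 0.1% DMSO as vehicle control. Viability read by an ATPase-based assay in three independent experiments. UMUC3 kept in DMEM with 10% FBS at 37 °C and 5% CO2. IC50 given with n=3.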

[15] = tested on: Cyclin D1 protein expression in Cl41 cells; assay: Western blotting of Cyclin D1; type: cell-based, mouse; settings: normal Cl41 cell line, 24h
[16] = tested on: Cyclin D1 protein expression in UMUC3 cells; assay: Western blotting of Cyclin D1 and cell cycle regulators; type: cell-based, human
[17] = tested on: endogenous Cyclin D1 and exogenous GFP-Cyclin D1 in UMUC3 transfectants; assay: Western blotting in stable transfectants; type: cell-based, human; settings: ISO 24 h
Summary of the method: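 UMUC3 cells stably transfected with GFP or GFP-Cyclin D1 constructs were treated with test compound for 24 h. Cells were lysed in 10 mM Tris-HCl (pH 7.4), 1% SDS, 1 mM Na3VO4, and protein was quantified by DC assay. Blots were probed with primary antibodies and an AP-conjugated secondary, with ECF detection.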

[18] = tested on: Cyclin D1 promoter transcriptional activity in UMUC3 cells; assay: Cyclin D1 promoter-driven luciferase reporter assay; type: cell-based, human; settings: ISO 5μM
Summary of the method: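 UMUC3 cells stably carrying a Cyclin D1 promoter-luciferase reporter were seeded at 1×10^4 per well and treated with 5 μM test compound at 80–90% confluence for the indicated times. Luciferase activity read on a microplate luminometer.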

[19] = ISO pharmacokinetics in mouse serum, LC/MS/MS; type: in vivo, mice; settings: for Caverage ± SD, serum ISO concentration: mouse serum, 150 mg/kg gastric gavage, n=3
Summary of the method: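 Male […] mice (20–25 g, 30 total) received 150 mg/kg by gastric gavage; three were killed per time point from 0.033 to 4 h. Serum (centrifuged 4000 rpm, 30 min; stored −20 °C) extracted with methanol, filtered 0.45 μm and run on LC/MS/MS: negative ESI, MRM, m/z 257.0/241.1, naringenin 271.1/151.1. Parameters derived by non-compartmental analysis.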

[20] = mice, 150 mg/kg oral, non-compartmental model

For `COc1cc(/C=C/c2cc(O)cc(O)c2)ccc1O` [ISO, Isorhapontigenin], the IC50 (RT4 cells) was 38.6 ± 2.9 µM, the anchorage-independent growth (UMUC3 cells [1]) was “markedly inhibited anchorage-independent growth” and the cell viability (Cl41 cells) was “no obvious reduction of cell viability”. For the same compound, the “cells in G0/G1 (growth arrest)” value (UMUC3(GFP) cells) was 74.60%, the “SP1 binding to Cyclin D1 promoter region −92~+27” value [2] was “this binding was impaired” and the “oxLDL-induced proliferation and mitogenesis” value [3] was “inhibitory effect”. The “Cyclin D1 expression” value [4] was “slight inhibition”, the “cyclin d1 mRNA” value [5] was “marked reduction of cyclin d1 mRNA” and the apoptotic cells (UMUC3 cells [6]) was “did not induce any increases of apoptotic cells”. The “cells in G0/G1 (growth arrest)” value (UMUC3 cells [6]; 12h) was 57.98%, the “cells in G0/G1 (growth arrest)” value (UMUC3 cells [6]; 24h) was 62.62% and the SP1-dependent transcriptional activity [7] was “dramatically inhibition of SP1-dependent transcriptional activity”. For the same compound, the SP1 protein expression [8] was “only downregulated SP1 protein expression”, the “expression, activation or nuclear translocation of C-FOS, P-C-JUN(ser 73), P-C-JUN(ser63), C-JUN, HSF-1, P-ATFII, P-NF-κB p65, NF-κB p65” value [8] was “did not show any observable inhibition” and the cardiac hypertrophy (cardiac hypertrophy) was “inhibits cardiac hypertrophy”. The apoptosis ([9]; UMUC3 and other invasive BC cells, 20μM) was “induced apoptosis”, the cytotoxic effect ([9]; human bladder cancer cell lines, concentration lower than 20 μM) was “do not show cytotoxic effect” and the anchorage-independent growth ([9]; human bladder cancer cells, 20~60 μM) was “significant inhibitory effect on anchorage-independent growth”. For the same compound, the “earliest time of significant reduction of Cyclin D1 expression” value ([10]; RT112, 5 μM ISO) was 6 h, the “Cyclin D1 expression” value ([10]; high grade RT112 cell line, 24h) was “markedly inhibition of Cyclin D1 expression” and the morphologic changes (UMUC3 cells [11]) was “shrinkage, rounding, detachment and membrane blebbing”. The “cells in G0/G1 (growth arrest)” value [12] was 54.61%, the “inhibition of anchorage-independent growth” value [13] was “reversed by ectopic expression of GFP-Cyclin D1” and the cell proliferation (UMUC3 cells [14]; UMUC3, 5 μM ISO) was “inhibition of cell proliferation”. The IC50 (UMUC3 cells [14]; read-out: IC50, cell viability, UMUC3, ISO 5–60 μM, 48 h, n=3) was 22.4 ± 3.3 µM, the “Cyclin D1 expression” value [15] was “marginal induction of Cyclin D1” and the “earliest time of significant reduction of Cyclin D1 expression” value ([16]; UMUC3, 5 μM ISO) was 6 h. For the same compound, the “Cyclin B1 expression” value ([16]; UMUC3, 5 μM ISO, 24 h) was “slightly reduced”, the “expression of Cyclin A, Cyclin E, Cyclin B1, CDK4, CDK6, P53, P27, P21” value ([16]; UMUC3, different concentrations of ISO, 24 hours) was “did not show observable inhibition” and the “Cyclin D1 protein expression” value ([16]; UMUC3, different concentrations of ISO, 24 hours, vs DMSO) was “concentration-dependent reduction of Cyclin D1 protein expression”. The “endogenous Cyclin D1 vs exogenous GFP-Cyclin D1 protein expression” value [17] was “only downregulated endogenous Cyclin D1 protein expression”, the “Cyclin D1 transcription, SP1 mutant reporter” value ([18]; UMUC3/SP1mut-Cyclin D1-Luc transfectant) was “did not shown a significant inhibition of Cyclin D1 transcription” and the “Cyclin D1 transcription, WT reporter” value ([18]; UMUC3/WT Cyclin D1-Luc transfectant) was “inhibited Cyclin D1 transcription”. For the same compound, the “Cyclin D1 promoter transcriptional activity” value ([18]; UMUC3 stable reporter, time-dependent, P<0.01) was “marked inhibition of Cyclin D1 promoter transcriptional activity”, the “AUC(0-t)” value [19, 20] was 6090 ± 2810 ng·h/mL and the “AUC(0-∞)” value [19, 20] was 6100 ± 2800 ng·h/mL. The “CLz/F, apparent clearance” value [19, 20] was 462 ± 172 mL/min/kg, the “MRT(0-t), mean residence time” value [19, 20] was 0.70 ± 0.20 h and the “t1/2z, terminal half-life” value ([19]; mice, 150 mg/kg oral, non-compartmental model, 150 mg/kg) was 1.7 h and 1.72 ± 0.27 h. For the same compound, the “Caverage ± SD, serum ISO concentration” value ([19]; 0.033 h) was 6800 ± 2100 ng/mL, the “Caverage ± SD, serum ISO concentration” value ([19]; 0.083 h) was 10740 ± 3520 ng/mL and the “Caverage ± SD, serum ISO concentration” value ([19]; 0.170 h) was 12350 ± 4790 ng/mL. For the same compound, the “Caverage ± SD, serum ISO concentration” value ([19]; 0.250 h) was 9230 ± 4840 ng/mL, the “Caverage ± SD, serum ISO concentration” value ([19]; 0.500 h) was 6220 ± 3600 ng/mL and the “Caverage ± SD, serum ISO concentration” value ([19]; 0.750 h) was 830 ± 800 ng/mL. The “Caverage ± SD, serum ISO concentration” value ([19]; 1.000 h) was 290 ± 240 ng/mL, the “Caverage ± SD, serum ISO concentration” value ([19]; 1.500 h) was 280 ± 140 ng/mL and the “Caverage ± SD, serum ISO concentration” value ([19]; 2.000 h) was 170 ± 120 ng/mL. For the same compound, the “Caverage ± SD, serum ISO concentration” value ([19]; 4.000 h) was 30 ± 10 ng/mL.
